This passage reports MIC and Activity results from ChEMBL document CHEMBL1137692, “Synthesis and antimicrobial activity of new 1-alkyl/cyclohexyl-3,3-diaryl-1'-methylspiro[azetidine-2,3'-indoline]-2',4-diones” (2009).

The subject of assay [1] is Saccharomyces cerevisiae. The assay is described as follows: Antifungal activity against Saccharomyces cerevisiae by bioautographic agar overlay method. Format: functional. In a few lines:
(§1)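 Nutrient agar inoculated with the pure microbial culture was poured over the plates, which were incubated appropriately. Bacterial or fungal growth inhibition was scored by bioautography.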

In assay [2] the test system is Staphylococcus aureus. The assay can be described thus: Antibacterial activity against Staphylococcus aureus at 100 ug/mL by bioautographic agar overlay method. Format: functional, organism-based.
Assay [3] deals with Candida albicans. The assay can be described thus: Antifungal activity against Candida albicans at 100 ug/mL by bioautographic agar overlay method. Type of assay: functional, organism-based.
Assay [4] concerns Bacillus subtilis. The assay is described as follows: Antibacterial activity against Bacillus subtilis at 100 ug/mL by bioautographic agar overlay method. Type of assay: functional, organism-based.
The test system of assay [5] is Escherichia coli. The assay is described as follows: Antibacterial activity against Escherichia coli by bioautographic agar overlay method. Format: functional. In a few lines:
as §1

Assay [6] relates to Staphylococcus aureus. The assay is described as follows: Antibacterial activity against Staphylococcus aureus by bioautographic agar overlay method. Format: functional. In a few lines:
as §1

In assay [7] the test system is Bacillus subtilis. The assay is described as follows: Antibacterial activity against Bacillus subtilis by bioautographic agar overlay method. Type of assay: functional. The method, boiled down: as §1
The test system of assay [8] is Candida albicans. The assay is described as follows: Antifungal activity against Candida albicans by bioautographic agar overlay method.
The subject of assay [9] is Pseudomonas aeruginosa. The assay is described as follows: Antibacterial activity against Pseudomonas aeruginosa by bioautographic agar overlay method. Type of assay: functional. The method, boiled down:
as §1

In brackets after ≈: the same amount, converted by molar mass. Activity calls are given as the source filed them. The rule behind the calls is not given here.

For the compound `COc1ccc(C2(c3ccc(OC)cc3)C(=O)N(C(C)C)C23C(=O)N(C)c2ccccc23)cc1` (stereo unspecified), in [1], the MIC (in general, the lowest concentration found to suppress growth) was determined as 50 µg/mL (≈ 110 µM). The result in [2], in assay [3] and in assay [4] was inactive.
As to `COc1ccc(C2(c3ccc(OC)cc3)C(=O)N(C(c3ccccc3)c3ccccc3)C23C(=O)N(C)c2ccccc23)cc1` (stereo unspecified), the MIC in assay [5] and in assay [1] was 50 µg/mL (≈ 86.1 µM) each time. Besides, the outcome in assay [2], in assay [3] and in assay [4] was inactive.
For `CC(c1ccccc1)N1C(=O)C(c2ccccc2)(c2ccccc2)C12C(=O)N(C)c1ccccc12` (stereo unspecified), the result in assay [2], in assay [3] and in [4] was inactive.
As for `O=C(N[C@H](CO)[C@H](O)c1ccc([N+](=O)[O-])cc1)C(Cl)Cl` [CHLORAMPHENICOL], the MIC in assay [5], in [6] and in [7] was 0.1 µg/mL (≈ 0.309 µM) each time.
With `Clc1ccc(COC(Cn2ccnc2)c2ccc(Cl)cc2Cl)c(Cl)c1` (stereo unspecified) [MICONAZOLE], the MIC in [1] and in assay [8] was 0.1 µg/mL (≈ 0.24 µM) in each case.
Turning to `Cc1ccc(C2(c3ccc(C)cc3)C(=O)N(C(C)c3ccccc3)C23C(=O)N(C)c2ccccc23)cc1` (stereo unspecified), the outcome in assay [2], in assay [3] and in assay [4] was inactive.
`CC(C)N1C(=O)C(c2ccccc2)(c2ccccc2)C12C(=O)N(C)c1ccccc12` (stereo unspecified) came in with an MIC in assay [1] of 50 µg/mL (≈ 126 µM). Besides, the outcome in assay [2], in assay [3] and in [4] was inactive.
As for `CN1C(=O)C2(c3ccccc31)N(C(c1ccccc1)c1ccccc1)C(=O)C2(c1ccccc1)c1ccccc1` (stereo unspecified), it took 10 µg/mL (≈ 19.2 µM) to inhibit growth in assay [1] (MIC). Further, the result in assay [2], in assay [3] and in assay [4] was inactive.
Consider `CN1C(=O)C2(c3ccccc31)N(C1CCCCC1)C(=O)C2(c1ccccc1)c1ccccc1` (stereo unspecified), for which, in assay [5], inhibition of growth (MIC) required 100 µg/mL (≈ 229 µM). For the same compound, the result in [2], in assay [3] and in [4] was inactive.
Turning to `Cc1ccc(C2(c3ccc(C)cc3)C(=O)N(C(C)C)C23C(=O)N(C)c2ccccc23)cc1` (stereo unspecified), the figures for the MIC in assay [5], in assay [1] and in assay [9] were 10 µg/mL (≈ 23.6 µM), 50 µg/mL (≈ 118 µM) and 50 µg/mL (≈ 118 µM), respectively. Also, the result in [2], in assay [3] and in assay [4] was inactive.
For `Cc1ccc(C2(c3ccc(C)cc3)C(=O)N(C3CCCCC3)C23C(=O)N(C)c2ccccc23)cc1` (stereo unspecified), the MIC in [5] stood at 100 µg/mL (≈ 215 µM). The outcome in [2], in [3] and in assay [4] was inactive.
The compound `Cc1ccc(C2(c3ccc(C)cc3)C(=O)N(C(c3ccccc3)c3ccccc3)C23C(=O)N(C)c2ccccc23)cc1` (stereo unspecified) returned an MIC in assay [1] of 100 µg/mL (≈ 182 µM). The outcome in assay [2], in assay [3] and in assay [4] was inactive.
